This is a sample that favours compounds with a hit; in the whole collection about 2.9% have one here.
GSIS activator = GLuc luminescence reporter in INS-1E cells, primary screen for activators of glucose-dependent secretion of insulin; INS-1E GLuc reporter insulin secretion, 2-3 h; activation, % at 16.6 µM; 370,000 compounds, 0.61% hits;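 active = lowest replicate activation of at least 40%, so every replicate reaches that level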;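 also: 0% = median of neutral control wells and 100% = median of IBMX positive control wells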
Cneo AK release = Cryptococcus neoformans cell lysis inducers, primary screen, AK release luminescence, single concentration; C. neoformans lysis, adenylate kinase release luminescence, 4 h; normalised: neutral wells 0, clomiphene wells 100; lysis activity, % at 15 µM; 360,000 compounds, 0.2% hits; AID 651654, 2012;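 active = mean lysis activity across replicates of at least 80%, whatever share of replicates individually reach that level; inactive = mean lysis activity below 80%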
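Material: C. neoformans cells | Amount: Yeast cell density of 5 × 10^6 cells/mL | Medium: Fresh YPD growth medium | Dosing: Single dose | Times: Static 4 h at 37 °C with compound, 1 h detection | Detection: AK luminescence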
dFosB act = activators of delta FosB homodimer, primary screen, biochemical, fluorescence polarization, TAMRA-CDK5 oligo, single point. purified delta FosB; percent of positive-control signal above neutral wells. activation, % at 25 µM. 340,000 compounds, 0.99% hits. AID 493131, 2011;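 active = mean activation above about 17%, with every replicate also reaching it, limit read from the data, passing the limit was not always enough; inconclusive = only one of the two conditions met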
PAX8 reporter = inhibitors of PAX8-driven TPO luciferase reporter, primary screen, RMG-I cells, single concentration; inhibition, % at 12.6 µM; SteadyGlo, 24 h; 360,000 compounds, 1.2% hits; AID 652154, 2013;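 active = mean replicate inhibition at least 60% with every replicate also reaching 60%; inconclusive = only one of the two criteria is met; inactive = mean below 60% and not all replicates reaching 60%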;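 also: luciferase light reporting Pax8 driven TPO promoter activity; plate controls were median of neutral control wells for no effect and mitoxantrone controls for full effect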
CDK5 p35 inh = inhibitors of human CDK5/p35 kinase, primary screen, biochemical, single concentration | 330,000 compounds, 0.01% hits | AID 488839, 2010 | Recombinant CDK5/p35, ADP-Glo luminescence, 60 min | Cyclin-dependent kinase 5 (Homo sapiens) + Cyclin-dependent kinase 5 activator 1 (Homo … | inhibition, % at 10 µM;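 active = highest replicate inhibition of at least 50% and at least 75% of replicates reaching 50%; inconclusive = only one of the two criteria met; inactive = both criteria failed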;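 also: plate controls were DMSO neutral control for no effect and GW8510 at 10 µM for full effect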
Target sequence (Q00535 whole entry, looked up): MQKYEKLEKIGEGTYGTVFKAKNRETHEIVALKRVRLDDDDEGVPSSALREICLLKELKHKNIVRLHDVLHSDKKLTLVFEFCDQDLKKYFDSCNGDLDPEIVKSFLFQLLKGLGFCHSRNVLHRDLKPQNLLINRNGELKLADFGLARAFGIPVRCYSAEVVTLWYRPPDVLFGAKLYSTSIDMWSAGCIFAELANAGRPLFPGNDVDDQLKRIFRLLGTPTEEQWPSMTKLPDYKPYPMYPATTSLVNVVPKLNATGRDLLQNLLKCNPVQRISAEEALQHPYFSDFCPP
Target sequence (Q15078 whole entry, looked up): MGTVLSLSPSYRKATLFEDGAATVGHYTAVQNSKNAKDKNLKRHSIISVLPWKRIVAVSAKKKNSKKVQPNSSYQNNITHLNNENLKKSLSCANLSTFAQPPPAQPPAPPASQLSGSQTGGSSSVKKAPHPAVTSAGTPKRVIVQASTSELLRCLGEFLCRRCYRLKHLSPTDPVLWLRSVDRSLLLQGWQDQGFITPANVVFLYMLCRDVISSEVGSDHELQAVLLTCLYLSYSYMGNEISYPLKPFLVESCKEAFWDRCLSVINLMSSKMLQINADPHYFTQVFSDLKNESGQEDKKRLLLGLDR
HIV Env fusion = inhibitors of HIV-1 Env-driven cell-cell fusion, primary screen, HeLa-JRFL effector, CEM21 target cells, luciferase; 360,000 compounds, 1.1% hits; inhibition, % at 12.3 µM; AID 651610, 2012;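 active = mean replicate inhibition score of at least 50 and every replicate individually at or above 50; inconclusive = only one of the two criteria met; inactive = mean below 50 and not all replicates reaching 50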;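 also: 0% = plate neutral controls and 100% = maraviroc near 300 nM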
* hit, by the source's call; ? = inconclusive; nt = not tested or not shown; ! = a repeat was not active; [ ] = dose if it differs, or a comment.

SMILES	GSIS activator	Cneo AK release	dFosB act	PAX8 reporter	CDK5 p35 inh	HIV Env fusion
C[C@H]1CN([C@@H](C)CO)S(=O)(=O)c2ccc(Br)cc2O[C@H]1CN(C)S(=O)(=O)c1ccccc1F	3	104*!	nt	-16	nt	?
C=CCOC(=O)C1=C(C)NC(SCC(=O)Nc2nccs2)=C(C#N)C1c1cccs1 (configuration not stated)	-24	nt	1	nt	-1	nt
C[C@H](CO)N1C[C@H](C)[C@@H](CN(C)S(=O)(=O)c2cn(C)cn2)Oc2ccc(NS(=O)(=O)c3cccs3)cc2CC1=O	7	-3	nt	-15	nt	-8[16.7 µM]
CC(C)COC(=O)N(C)C[C@H]1OCc2cn(nn2)CCCC(=O)N([C@@H](C)CO)C[C@H]1C	6	50	nt	nt	nt	2[16.7 µM]
COc1ccc(Cn2nnnc2C(c2cc3cccc(C)c3[nH]c2=O)N2CCN(C)CC2)cc1 (configuration not stated)	11	nt	-13	8	-1	1
O=C(C[C@H]1CC[C@@H]2[C@H](COC[C@H](O)CN2S(=O)(=O)c2cccc(F)c2)O1)Nc1ccc(-c2ccccc2)cc1	-12	-2	nt	116*	nt	nt
CC1(C)Cc2c(c(-c3ccco3)nc3sc4c(NCCO)ncnc4c23)CO1	88*	nt	-38	4	-1	15
CN1CCN(C(=O)C[C@@H]2CC[C@H]3[C@@H](COC[C@H](O)CN3C(=O)C3CCCC3)O2)CC1	-3	-6	nt	10	nt	nt
O=C(Cn1[nH]c(=O)c2ccccc2c1=O)OCC(=O)c1ccc(F)cc1	53*	nt	-7	-2	-4	1
C[C@H]1CN([C@@H](C)CO)C(=O)c2cc(NC(=O)Cc3ccccc3)ccc2O[C@@H]1CN(C)Cc1ccc(C(F)(F)F)cc1	-40	5	nt	67*	nt	25[16.7 µM]
O=C(CSc1nnc(NC(=O)c2ccco2)s1)Nc1ccccc1F	17	0	-1	-7	0	0
COc1cccc(NC(=O)CSc2nnc(Cc3cccs3)n2-c2ccc(C)cc2)c1	-23	2	-7	nt	1	84*
CCCCCCCCCCn1ccc(=N)cc1	-3	10	-6	83*	0	78*
CS(=O)(=O)c1ccc(-c2nnn(CC(N)=O)n2)cc1	11	-4	2	8	0	8
Cc1ccc(-c2csc(NC(=O)CCCc3cccs3)n2)cc1	98*	nt	10	-8	1	7
COc1ccc(C(=O)Nc2cccc(/C=C/c3nc4ccccc4c(=O)[nH]3)c2)cc1	10	nt	12	64*	-1	39
CS(=O)(=O)c1ccc(C(=O)Nc2ccc(N3CCCC3)cc2)c(Cl)c1	11	2	1	10	0	-7
O=C(NN=C1CCCC1)c1cc(-c2ccccc2)n[nH]1	48*	nt	-5	6	0	1
Cc1nc(N)nc(N)c1CCCc1ccc(Cl)c(Cl)c1	-21	2	27*	28	-4	-10
CN(C)c1ccc2nc3ccc(=[N+](C)C)cc-3sc2c1	-17	nt	40*	-71	9	85*
O=C1c2cccnc2C(Nc2ccc(S(=O)(=O)N3CCCCC3)cc2)N1Cc1ccccc1 (configuration not stated)	-11	nt	3	nt	-5	84*
C[C@@H]1CN([C@@H](C)CO)C(=O)c2cc(NC(=O)c3ccccc3)ccc2O[C@@H](C)CCCCO[C@H]1CN(C)CC1CCCCC1	-13	-2	nt	-18	nt	63*[16.7 µM]
C[C@@H]1CN([C@H](C)CO)S(=O)(=O)c2ccc(-c3ccc(C#N)cc3)cc2O[C@H]1CN(C)Cc1cccc(F)c1	-6	1	nt	45	nt	24[16.7 µM]
Cc1cccc(C(P(=O)(c2ccccc2)c2ccccc2)P(=O)(c2ccccc2)c2ccccc2)n1	-5	nt	-10	-15	2	64*
CN1C(=O)c2cc(NC(=O)c3cccc(F)c3)ccc2OC[C@H]2O[C@@H](CC(=O)NC3CCC3)CC[C@H]21	-8	7	nt	3	nt	-85[16.7 µM]
SMILES	GSIS activator	Cneo AK release	dFosB act	PAX8 reporter	CDK5 p35 inh	HIV Env fusion
CNC(=O)C[C@H]1CC[C@@H]2[C@H](COc3ccc(NC(=O)c4cc(F)cc(F)c4)cc3C(=O)N2C)O1	4	0	nt	-14	nt	-19[16.7 µM]
CCOc1ccccc1N(C(=O)CNC(=O)c1ccco1)C(C(=O)NC1CCCC1)c1cccnc1 (configuration not stated)	nt	0	-10	-2	0	77*
COC(=O)C1=C(C)N(Cc2cccc(C(F)(F)F)c2)C(=NCc2cc(OC)c(OC)c(OC)c2)NC1c1ccccc1 (configuration not stated)	3	nt	nt	7	nt	-29
CCCN1C(=O)C(O)(C2CC(=O)CC(C)(C)O2)c2ccccc21 (configuration not stated)	nt	126*	-4	nt	-1	nt
CC(=O)Nc1ccc2c(c1)C(=O)N(C)[C@@H]1CC[C@@H](CC(=O)NC3CCCCC3)O[C@@H]1CO2	2	-1	nt	-3	nt	-8[16.7 µM]
COc1ccccc1CNC(=O)C[C@H]1C[C@@H]2c3cc(NC(=O)C4CCOCC4)ccc3O[C@@H]2[C@H](CO)O1	2	-3	nt	9	nt	-19[16.7 µM]
N#C/C(=C\c1ccc(N2CCCCC2)o1)C(N)=O	-2	nt	-7	-26	-1	57*
C[C@H]1CN([C@@H](C)CO)C(=O)c2cc(NC(=O)NC3CCCCC3)ccc2O[C@@H]1CN(C)S(=O)(=O)c1cn(C)cn1	8	1	nt	nt	nt	nt
CC(=O)c1cccc(-c2csc3ncnc(Sc4nnnn4C)c23)c1	42*	-2	nt	114*	nt	-185
COc1ccc(Nc2nc3[nH]c(=O)cc(O)c3s2)cc1	6	nt	-11	27	0	10

Screens from PubChem BioAssay.
